Test: Toxicity liver stage against HepG2, at 10uM
Type: cell-based
Parameters: test concentration 10 uM, cell line HepG2-A16-CD81EGFP
Settings: human, HepG2-A16-CD81EGFP cells; read-out: INHIBITION
How it was run: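 Uninfected HepG2-A16-CD81EGFP cells, 3 × 10^3 per well, 1536-well, plated on prespotted compound at 10 μM final, parasite-free screening media added to match infected plates; puromycin 10 μM positive, DMSO 0.5% negative; run in parallel with 48 h PbLuc assay at 37 °C, 5% CO2; viability by CellTiter-Glo luminescence, normalized to controls.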

Compound | cytotoxicity at 10 µM
CCOCCCNC(=O)C(NC(=O)Cc1cccs1)c1ccccc1 (configuration not stated) | 12.3%
COCCN1C[C@H]2CN(C(=O)c3ccno3)CCN2C1=O | 1.29%
COC(=O)c1ccc(-c2ccc(/C=C3\C(=O)NC(=N)N3C)o2)cc1 | -66.3%
COc1cnc(CSc2nnc(C)s2)cc1OCC(N)=O | 8.52%
O=C1CC2(CCN(C(=O)c3ccccn3)CC2)Oc2c(Br)cc(Br)cc21 | 11.5%
CC(C)CN1CC(O)CN(S(=O)(=O)c2ccc(F)cc2)CC1=O (configuration not stated) | 2.99%
COc1ccccc1C(=O)N1CC(=O)N(CC2CC2)CC(O)C1 (configuration not stated) | 5.99%
COC(=O)c1ccc(C2CC(=O)Nc3c2cnn3C)cc1 (configuration not stated) | -2.56%
O=C(Cn1cnc2ccsc2c1=O)NCCCc1nnc2ccccn12 | 1.43%
O=C(CCn1ccc(=O)[nH]c1=O)N1CCC(Oc2ccccn2)CC1 | -1.47%
Cn1cnc(S(=O)(=O)NCC2(O)CCOc3ccccc32)c1 (configuration not stated) | 12%
CS(=O)(=O)N1CCCC12CCCN(C(=O)c1cc(F)cc(F)c1)C2 (configuration not stated) | -140%
Cc1ncsc1CN1C[C@H]2OCC[C@H]2[C@H](C(=O)NCC2CC2)C1 | 5.6%
COCC1c2c(cnn2C)CCN1Cc1ccc(C)o1 (configuration not stated) | -5.73%
CC(C)CC(=O)N1CCN(C(=O)NC(C)C)CC2(CC(=O)N(C)C2)C1 (configuration not stated) | 3.25%
Cc1ccc(NC(=O)CC2Cn3ncnc3NC2=O)cc1C (configuration not stated) | 10.5%
CCOCCCNC(=O)CN(c1cc(C)cc(C)c1)S(C)(=O)=O | 4.48%
Cn1ncc2c1NC(=O)CC2c1ccc(Cl)cc1Cl (configuration not stated) | 59.9%
O=C1CO[C@@H]2CN(S(=O)(=O)c3ccccc3)C[C@H]2N1CC1CC1 | -3.1%
CCC(C)NC(=O)c1ccn(COc2ccccc2Cl)n1 (configuration not stated) | 5.75%
CC[C@@H](Cn1ncc2ccccc2c1=O)NC(=O)c1ccco1 | 8.44%
CN(C(=O)c1ccccc1F)[C@@H]1CC[C@@H](O)[C@@H]1O | -6.11%

Compound | cytotoxicity at 10 µM
CN(C)c1cc(C2CCCN(C(=O)c3ccc(=O)[nH]n3)C2)ccn1 (configuration not stated) | -9.04%
Cn1ncc(Cl)c1C(=O)N1CCc2nc3sccc3c(=O)n2CC1 | -26.7%
CN(C(=O)c1ccnn1C)[C@@H]1CCC[C@@H](Oc2ccccc2)[C@@H]1O | -35.9%
Cc1ccccc1CN(C)C(=O)c1cc(C2CCCN2C)ccn1 (configuration not stated) | -4.76%
Cc1noc2nc(C3CCCN(Cc4ccncc4)C3)cc(C(F)F)c12 (configuration not stated) | -16.7%
CNC(=O)C1(c2cnccn2)CCCN1C(=O)c1c(F)cccc1F (configuration not stated) | -24.1%
Cc1csc(C(Cc2ccsc2)NC(=O)Cn2cccnc2=O)n1 (configuration not stated) | -22.2%
O=c1c2ccccc2nc2n1C(CSc1ccc(Cl)cc1Cl)CN2 (configuration not stated) | 6.01%
c1ccc(-c2nc(CCNCc3ccccn3)co2)cc1 | -1.89%
CCN(C)S(=O)(=O)c1c(F)cc(NC(C)=O)cc1F | -40.7%
CC(C)c1noc(CCC(=O)Nc2cc(F)ccc2F)n1 | -15.4%
Cc1cc(CN(C)C(=O)NC(C)Cc2ccco2)no1 (configuration not stated) | 6.62%
Cc1cn2c(n1)CCC(NS(=O)(=O)c1ccc(C)s1)C2 (configuration not stated) | 12.9%
CCC(C)(CC(=O)OC)NC(=O)c1ccc(C(C)=O)cc1 (configuration not stated) | -4.89%
Clc1cccc(N2CCC(NCc3ncc[nH]3)C2)c1 (configuration not stated) | 7.41%
Cc1n[nH]cc1CNC(=O)[C@H]1CCCCN1C(=O)OC(C)(C)C | -0.311%
CC(C)(C)c1cnc(CNCC2CCCN2c2cccnn2)o1 (configuration not stated) | -2.2%
CCc1nccn1C1CCCN(C(=O)c2ccnc(C)n2)C1 (configuration not stated) | -1.12%
Cc1sc2nc(C(F)(F)F)nc(N3CCC(NS(C)(=O)=O)CC3)c2c1C | -17%
CC(=O)N1CCN(c2nc(C(F)(F)F)nc3sc(C)c(C)c23)CC1 | -4.33%
Cn1cc(S(=O)(=O)N2CCCC2Cn2ccnc2)cn1 (configuration not stated) | 6.58%
CC(C)c1noc(CS(=O)(=O)Cc2nc(C(C)C)no2)n1 | -7.85%

Compound | cytotoxicity at 10 µM
CCN(Cc1cccc(NC(=O)COC)c1)C(C)=O | -125%
Cn1cc(C(=O)N(Cc2ccco2)Cc2cccs2)ccc1=O | -0.0261%
O=C(NC1CCN(c2ccccc2Br)C1)c1c[nH]nn1 (configuration not stated) | -17.9%
CC(C)N(Cc1ccccn1)C(=O)CCC(=O)c1ccccc1 | 3.33%
Cc1cc(C)n(C2CN(CC(O)Cn3cccn3)C2)n1 (configuration not stated) | -5.09%
NS(=O)(=O)c1cnn(-c2ccc(NC(=O)CC3CCCC3)cn2)c1 | 6.74%
CN1CCN(S(=O)(=O)c2ccc(Cl)c(Cl)c2)c2cnccc21 | 5.57%
CCN1CCc2c(cccc2NC(=O)CN(C)C2CCSC2)C1 (configuration not stated) | -47%
CN(C)c1nccc(N(C)C2CCOCC2)n1 | 3.13%
COc1cccc(C(=O)NC(C)CCN2CCOCC2)c1F (configuration not stated) | -45.2%
Cc1nc([C@@H]2C[C@@H]3CCN(C(=O)Cc4cccc(F)c4)C[C@H]3O2)no1 | 4.17%
Cc1nc([C@@H]2C[C@@H]3CCN(C(=O)Cc4ccsc4)C[C@H]3O2)no1 | 1.85%
CSCCC(=O)N1CCCN(c2ccccc2C)CC1 | -9.31%
COCCN(Cc1sccc1C)C(=O)COc1ccccc1O | -145%
O=C(C1CCCO1)N1CCC(Cn2cc(C3CCCC3)nn2)CC1 (configuration not stated) | 5.61%
CCc1noc(CN(C)C(=O)c2ccccc2-c2ncn[nH]2)n1 | 16.7%
Cc1ccnc(Cn2cc(-c3cccc(C(C)N(C)C)c3)nn2)c1 (configuration not stated) | 1.74%
CCCOCC1CCN(C(=O)Cn2cccc(C(F)(F)F)c2=O)C1 (configuration not stated) | -16.3%
CCn1cc(CN(C)c2nc(C)c3ccc(S(C)(=O)=O)cc3n2)cn1 | 48.8%
Cc1nc2c(NC(CC(C)(C)C)c3cccnc3)ncnc2o1 (configuration not stated) | 4.24%
Cc1ccc(OCC2CCCN(c3nc(CO)cs3)C2)cc1 (configuration not stated) | 5.4%
Cc1cc(C(=O)N2CCn3nc(C(=O)NC4CC4)cc3C2)nc(C)n1 | 1.15%

Compound | cytotoxicity at 10 µM
O=S1(=O)C[C@@H]2[C@H](C1)N(Cc1ncc[nH]1)CCN2CCCc1ccccc1 | 0.662%
CC(C)NS(=O)(=O)c1cc(C(=O)O)cc(-c2ccc3c(c2)OCCO3)c1 | -2.34%
O=C(CCn1ccnc1)N1CC[C@@H](c2ccc3ccccc3c2)[C@H](O)C1 | -0.288%
Nc1cc(N2CCCC(Cc3ccc(F)cc3F)(C(=O)O)C2)ncn1 (configuration not stated) | 10.6%
Cc1ccc(C(=O)NC2CCN(C)CC2)cc1N(C)S(C)(=O)=O | -0.853%
O=C(CCCN1CCCCC1)N[C@H](C(=O)O)c1cccc(F)c1F | -13.2%
CN(CC1CCCN1C)c1nccc(C2CCCC2)n1 (configuration not stated) | -12.9%
O=C(N1CCC(Oc2ccncc2)CC1)C1(c2ccc(F)cc2)CC1 | -7.66%
CNc1ccc(CC2CCCN(C(=O)c3cnc(C)nc3)C2)nn1 (configuration not stated) | -1.2%
Cc1cnn(CCNCc2cc(C#N)ccc2F)c1 | -10.1%
CNC(=O)CN1CCC(NC(=O)N(C)Cc2c(C)noc2C)CC1 | 2.1%
CCCN1CCCC1Cn1nc(C)cc1C (configuration not stated) | -7.72%
CCN(CC1CCOC1)C(=O)c1cnc2onc(C)c2c1 (configuration not stated) | -10.4%
COc1ccccc1CC(=O)NS(=O)(=O)c1ccc(C(N)=O)cc1 | -5.2%
Cc1cc(NC(=O)CN2CCc3cnc(C)nc3C2)on1 | -5.33%
COc1ccc(-c2nc(CN3CCc4c(ncn4C)C3)cs2)cc1 | 3%
Cc1cc(C(=O)NCc2ccnc(N(C)C)c2)c(C)o1 | -2.43%
CC1CCCCN1CCNC(=O)c1ccn(-c2ccc(F)cc2)n1 (configuration not stated) | -1.91%
CC(=O)N(Cc1noc(C)n1)C1CCN(CCOc2ccccc2)C1 (configuration not stated) | -2.04%
Cc1csc(C2CCCCN2C(=O)CN(C)C2CC2)n1 (configuration not stated) | -1.9%
CCn1ccnc1CN1CCCN(C(=O)Cc2ccc(C)nc2)CC1 | -1.92%
CC(C)c1nc(CN2CCN(CC3CCCO3)CC2)cs1 (configuration not stated) | -1.52%

Compound | cytotoxicity at 10 µM
Cc1[nH]c2c(C)cccc2c1CC(=O)N(C)CCN(C)C | 1.14%
CC(=O)N1[C@H](Cn2cncn2)C[C@@H]2CN(Cc3ccccn3)CC[C@@H]21 | 0.732%
COC[C@H]1CNC(=O)[C@@H]2CCN(Cc3ccc(F)cc3)CC[C@H]12 | 14.2%
Cc1noc(C)c1S(=O)(=O)N1CCc2nc(C3CCNCC3)ncc2C1 | -22.9%
CC(C)(C)C(=O)N1C[C@H](c2ccsc2)[C@H]2CN(C3CCCC3)CC[C@H]21 | 2.33%
Cc1ccc(CNC(=O)CN2CCN(CC(O)C3CC3)CC2)cc1 (configuration not stated) | 4.91%
CN(C)C(=O)[C@H]1CO[C@H]2CCN(c3ncc(F)cn3)C[C@H]2C1 | 7.75%
O=C(c1cscn1)N1CCC2(CN(Cc3ccoc3)C2)C1 | 7.2%
CS(=O)(=O)N1CCC2(CCCN(Cc3ccccn3)C2)CC1 | -121%
Cc1cccc(CN2CC[C@H]3O[C@H](C(=O)Nc4cnccn4)CC[C@H]32)n1 | -144%
CCc1cnc(N2CCC3(CC(=O)N(Cc4csc(C)n4)C3)C2)nc1 (configuration not stated) | -2.71%
Cc1ccc(CN2CCC3(CC2)OC(C(=O)N(C)C)c2ccccc23)o1 (configuration not stated) | 4.34%
O=C([C@@H]1CCO[C@@H]2CCN(CC3CCOCC3)C[C@H]21)N1CCCO1 | 7.37%
O=C(c1cccnc1)N1CCC2(CC1)CC(Oc1ccccc1)CO2 (configuration not stated) | 1.65%
Cc1nc(CN2CCC3(CC2)NC(=O)CC3c2ccccc2)cs1 (configuration not stated) | 4.33%
c1cc(CN2CCOCC3(C2)CN(Cc2nccs2)CCO3)ccn1 (configuration not stated) | 2.14%
FC1(F)CCN(Cc2ccccn2)CC12CCN(c1cnccn1)C2 (configuration not stated) | -108%
CCn1cc2[nH]c(OC)c(CNC(=O)C3CCCN(C)C3)cc-2c1=O (configuration not stated) | 11.3%
COCC1N(C(=O)c2ccco2)C2CCC1(O)CC2 (configuration not stated) | 1.4%

Source: ChEMBL document CHEMBL4513216, “Probing the Open Global Health Chemical Diversity Library for Multistage-Active Starting Points for Next-Generation Antimalarials” (ACS Infect Dis, 2020)
